From PubChem BioAssay
Activity calls are given as the source filed them.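 How the source made its calls, unless noted: active means visually confirmed hit in the image check and inhibition above 20%; inconclusive means visually confirmed hit but inhibition not above 20%; inactive means no visual hit in the image check.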

How the values were obtained:
[1] = inhibitors of TNFa-induced NFkB p65 translocation, primary screen, imaging, HUVEC, MLSMR starter and 10KST1 sets (AID 438;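 active means inhibition above 20% together with a positive visual image hit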;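 further: compound added about 3h40 before a 20 min TNFalpha stimulation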;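 on inhibition: signal is the nuclear over cytoplasmic p65 intensity ratio per well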); conditions: HUVEC TNFa-induced p65 nuclear translocation; cell count: measured here: nuclei count (cytotoxicity indicator), at 2.08 µM; inhibition: at 2 µM, stronger effect = higher value, 0% TNFa-plus-vehicle, 100% no-TNFa wells
[2] = inhibitors of E-selectin induction by TNFa, primary screen, imaging, HUVEC, immunofluorescence, MLSMR starter and 10KST1 sets (AID 487); conditions: HUVEC TNFalpha-induced E-selectin immunofluorescence imaging, at 2 µM; inhibition: stronger effect = higher value; nuclei count: measured here: cell number, toxicity;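 on inhibition: signal is fraction of cell area covered by stained E-selectin grains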;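 on nuclei count: 100% = median nuclei count of all wells on the same plate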
[3] = DUSP6 inhibitors restoring Erk phosphorylation by chemical complementation, primary imaging in DUSP6-transfected HeLa (AID 609;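 active means compounds giving at least 50% inhibition in the cell-based MKP-3 phosphatase rescue imaging test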;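 on inhibition: phospho-Erk level distribution per well compared with pooled transfected vehicle control wells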); conditions: HeLa MKP-3 transfected, phospho-Erk imaging KS statistic, at 10 µM, cells stimulated with TPA for 15 min
[4] = target: Dual specificity protein phosphatase 6 (Homo sapiens) (UniProt Q16828); assay: as above; conditions: HeLa MKP-3 transfected, phospho-Erk imaging KS statistic; at 10 µM; stronger effect = higher value; cells stimulated with TPA for 15 min
Dual specificity protein phosphatase 6 (Homo sapiens), sequence (Q16828 whole entry, looked up): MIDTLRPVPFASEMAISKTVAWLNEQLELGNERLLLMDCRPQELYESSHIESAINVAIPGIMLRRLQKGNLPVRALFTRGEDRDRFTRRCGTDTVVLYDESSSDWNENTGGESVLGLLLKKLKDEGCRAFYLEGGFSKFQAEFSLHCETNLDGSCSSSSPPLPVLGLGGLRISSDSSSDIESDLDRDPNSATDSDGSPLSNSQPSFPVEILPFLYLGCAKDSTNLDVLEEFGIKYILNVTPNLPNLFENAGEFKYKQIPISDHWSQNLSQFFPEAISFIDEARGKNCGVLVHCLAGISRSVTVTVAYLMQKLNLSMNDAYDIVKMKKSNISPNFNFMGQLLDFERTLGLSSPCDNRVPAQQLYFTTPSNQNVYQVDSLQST

[5] = target: Voltage-gated potassium channel subunit beta-2 (Rattus norvegicus) (UniProt P62483); assay: KvBeta enzyme negative modulators, primary screen, biochemical, NADPH fluorescence (AID 622;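 active means fluorescence slope higher than the sample average by over 3 SD, cut at about -0.22 in these data, passing the limit was not always enough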;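 further: slope of raw intensity against log time taken from 70 to 1610 s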); conditions: recombinant KvBeta, 4-cyanobenzaldehyde reduction, at 10 µM, stronger effect = higher value
Voltage-gated potassium channel subunit beta-2 (Rattus norvegicus), sequence (P62483 whole entry, looked up): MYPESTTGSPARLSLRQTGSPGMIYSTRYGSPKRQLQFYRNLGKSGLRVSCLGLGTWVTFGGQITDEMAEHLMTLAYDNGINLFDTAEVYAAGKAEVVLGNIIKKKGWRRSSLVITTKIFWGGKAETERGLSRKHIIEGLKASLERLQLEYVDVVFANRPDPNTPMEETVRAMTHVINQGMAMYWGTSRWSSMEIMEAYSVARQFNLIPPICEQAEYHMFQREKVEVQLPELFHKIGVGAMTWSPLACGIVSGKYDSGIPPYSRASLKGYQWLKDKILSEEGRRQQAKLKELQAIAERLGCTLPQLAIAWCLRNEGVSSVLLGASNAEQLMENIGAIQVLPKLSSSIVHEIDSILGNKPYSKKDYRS

[6] = target: Voltage-gated potassium channel subunit beta-2 (Rattus norvegicus) (UniProt P62483); assay: KvBeta positive modulators, primary screen, biochemical, NADPH fluorescence (AID 623;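 active means NADPH fluorescence slope more negative than the mean of all samples by about 3 SD, 99.7% confidence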;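 further: fluorescence intensity change per second fitted from 20 to 320 s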); conditions: Recombinant KvBeta, NADPH fluorescence decrease slope, 10 min; at 10 µM; stronger effect = lower value
[7] = target: Alpha-2C adrenergic receptor (Homo sapiens) (UniProt P18825); assay: modulators of alpha2C/GIRK thallium flux, primary screen, cell-based, HEK293 alpha2C/GIRK1/2 (AID 624;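 active means fluorescence slope after compound addition differing from the mean of all screened samples at 99.7% confidence, in either direction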;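 further: slope of fluorescence ratio to pre-addition baseline per second over 15 to 24 s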); conditions: thallium flux BTC fluorescence, at 10 µM, actives lie on both sides
Alpha-2C adrenergic receptor (Homo sapiens), sequence (P18825 whole entry, looked up): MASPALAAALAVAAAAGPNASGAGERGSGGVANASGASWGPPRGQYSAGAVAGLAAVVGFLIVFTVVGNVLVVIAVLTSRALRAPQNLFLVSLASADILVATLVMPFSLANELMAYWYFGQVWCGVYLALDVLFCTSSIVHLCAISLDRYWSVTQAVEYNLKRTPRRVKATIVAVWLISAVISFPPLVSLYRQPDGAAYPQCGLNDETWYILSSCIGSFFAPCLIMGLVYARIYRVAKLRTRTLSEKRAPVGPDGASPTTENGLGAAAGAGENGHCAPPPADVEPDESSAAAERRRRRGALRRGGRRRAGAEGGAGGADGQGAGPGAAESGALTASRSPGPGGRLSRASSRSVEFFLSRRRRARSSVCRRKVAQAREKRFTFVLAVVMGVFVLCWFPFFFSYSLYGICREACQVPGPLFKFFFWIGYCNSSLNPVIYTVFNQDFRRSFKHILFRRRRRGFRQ

[8] = inhibitors of larval lipid processing in zebrafish, primary screen, whole organism, PED6 fluorescence, gall bladder and intestine (AID 686;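 active means a full or partial loss of lipid-probe fluorescence in the fish gall bladder, intestine or both, judged by eye; inactive means no fluorescence loss, or compound toxic to the fish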;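 further: larvae 5 to 7 days old with five fish per well; signal comes from phospholipase A2 cleavage of quenched PED6 carried via bile; overnight exposure to compound and PED6 before scoring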); conditions: Zebrafish larvae PED6 lipid processing, fluorescence scoring; screened at 20 µM (by protocol)
How it was run: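 system = live zebrafish larvae aged 5-7 days, whole organism | probe or stimulus = ingested quenched lipid PED6 at 100 nM | doses = 20 µM single dose | timing = overnight exposure | detection = fluorescence microscopy with visual scoring of gall bladder and intestine | read-out = visual per-well fluorescence inhibition score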

[9] = inhibitors of Chlamydomonas gravitaxis, primary screen, whole organism, Chlamydomonas reinhardtii, WT vs cilia-less mutant, absorbance, 96-well (AID 463189;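 active means inhibition at or above 50% relative to wild type and mutant plate controls; inactive means inhibition below 50%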;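 further: 0% = wild type cc124 cells in DMSO and 100% = ciliumless bld1 mutant cells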); conditions: OD600 absorbance, 2 days, at 10 µM, stronger effect = higher value
[10] = measured here: cell density z-score
[11] = measured here: nuclear c-Myc green intensity z-score
[12] = measured here: nuclear pErk red intensity z-score, stronger effect = higher value

SMILES	cell count [1]	inhibition [1]	inhibition [2]	nuclei count [2]	z-score [3, 10]	z-score [3, 11]	z-score [3, 12]	inhibition [4]	fluorescence slope [5]	NADPH fluorescence slope [6]	slope [7]	outcome [8]	inhibition [9]
COc1cccc(-c2nnc3sc(-c4ccccc4)nn23)c1	659	1.9% (inactive)	-40.1% (inactive)	160%	-2.38	2.05	2	-15% (inactive)	-0.424 (inactive)	-0.000144 (inactive)	0.00489 (inactive)	inactive	-5.58% (inactive)
CCOc1ccc(-c2nnc3sc(-c4ccccc4OC)nn23)cc1	613	-5.4% (inactive)	36% (inactive)	174%	-0.391	2.01	-1.56	-9.66% (inactive)	-0.403 (inactive)	-0.000132 (inactive)	0.00485 (inactive)	inactive	0.927% (inactive)
Nc1ccc2c(c1)N1CCN=C1S2	646	-9.1% (inactive)	-53.2% (inactive)	169%	1.6	-0.44	0.246	-0.159% (inactive)	-0.545 (inactive)	-9.2e-05 (inactive)	0.00512 (inactive)	inactive	24% (inactive)
CCOc1ccc(C2/C(=C(/O)c3ccc(F)cc3)C(=O)C(=O)N2CCCN(C)C)cc1 (stereo unspecified)	564	-4.5% (inactive)	-17% (inactive)	186%	-0.359	0.0868	-0.309	-1.12% (inactive)	-0.388 (inactive)	-3e-05 (inactive)	0.00504 (inactive)	inactive	-0.349% (inactive)
COc1ccc(N/C(=N\c2nc(C)cc(C)n2)NC(=O)C(C)C)cc1OC	568	-6% (inactive)	-158% (inactive)	138%	0.3	1.29	0.284	3.97% (inactive)	-0.481 (inactive)	-3.5e-05 (inactive)	0.00493 (inactive)	inactive	1.34% (inactive)
Cc1ccc(C)c(OCc2nnc(NC(=O)c3ccco3)s2)c1	656	-2.1% (inactive)	37.1% (inactive)	191%	-0.0885	2.13	-0.0889	-4.27% (inactive)	-0.389 (inactive)	-5.4e-05 (inactive)	0.0056 (inactive)	inactive	-2.58% (inactive)
CCCCCCn1cc(C(=O)O)c(=O)c2ccccc21	426	-5.3% (inactive)	-95% (inactive)	158%	-1.56	1.61	1.42	-7.28% (inactive)	-0.402 (inactive)	-1.4e-06 (inactive)	0.00525 (inactive)	inactive	-8.24% (inactive)
O=C1CC(NCc2ccc3c(c2)OCO3)C(=O)N1Cc1ccc2c(c1)OCO2 (stereo unspecified)	521	5.6% (inactive)	-127% (inactive)	139%	0.834	0.684	-0.627	15.8% (inactive)	-0.505 (inactive)	-3.7e-05 (inactive)	0.00655 (inactive)	inactive	17.7% (inactive)
O=C(O)CC(NCc1ccco1)C(=O)OCCc1ccccc1 (stereo unspecified)	534	-1.9% (inactive)	6.5% (inactive)	116%	-0.641	0.383	-0.409	-1.75% (inactive)	-0.398 (inactive)	5.7e-06 (inactive)	0.00596 (inactive)	inactive	32.9% (inactive)
Cc1ccc(N(CC(=O)O)C2SC(=O)NC2=O)cc1 (stereo unspecified)	529	-12.4% (inactive)	-72.5% (inactive)	142%	0.0556	0.578	-1.85	18.2% (inactive)	-0.507 (inactive)	-2.2e-05 (inactive)	0.00492 (inactive)	inactive	31.2% (inactive)
COc1ccc(/C=C/C2=NC(=C\N(C)C)/C(=O)O2)cc1	558	0.1% (inactive)	-26.3% (inactive)	155%	-0.557	0.899	-1.61	5.26% (inactive)	-0.303 (inactive)	4.9e-06 (inactive)	0.00517 (inactive)	inactive	-3.9% (inactive)
COC(=O)CSc1nc(N)c2c3c(sc2n1)CCCC3	627	-10.6% (inactive)	-9.7% (inactive)	172%	-2.1	0.19	1.1	4.37% (inactive)	-0.355 (inactive)	-6.3e-05 (inactive)	0.00567 (inactive)	inactive	-6.63% (inactive)
CN(C)CC(O)COc1cccc(OCC(O)CN(C)C)c1 (stereo unspecified)	433	-6.5% (inactive)	-137% (inactive)	155%	-1.38	-0.215	0.992	-7.28% (inactive)	-0.4 (inactive)	-4.2e-05 (inactive)	0.00531 (inactive)	inactive	-5.71% (inactive)
Clc1cccc(-c2nn3c(-c4cccc(Cl)c4)nnc3s2)c1	612	-7.8% (inactive)	-20.4% (inactive)	169%	1.02	1.46	-0.806	-4.27% (inactive)	-0.412 (inactive)	-0.000162 (inactive)	0.00698 (inactive)	inactive	14.4% (inactive)
CCCc1[nH]n(-c2nc3ccccc3s2)c(=O)c1C=NCCN1CCOCC1	538	1.3% (inactive)	-110% (inactive)	123%	-0.895	0.406	-1.01	7.93% (inactive)	-0.474 (inactive)	-4e-05 (inactive)	0.00553 (inactive)	inactive	19.8% (inactive)
Nc1nnc(Cc2ccc(Cl)c(Cl)c2)s1	621	2.9% (inactive)	33.3% (inactive)	174%	0.377	1.31	-0.983	-7.86% (inactive)	-0.369 (inactive)	-3.6e-05 (inactive)	0.00535 (inactive)	inactive	2.91% (inactive)
CC/C(=N\O)c1ccc(OC)c(OC)c1	328	-13.3% (inactive)	-106% (inactive)	159%	-0.778	-1.02	1.01	1.75% (inactive)	-0.423 (inactive)	-0.000183 (inactive)	0.00545 (inactive)	inactive	13.3% (inactive)
COc1ccccc1N1CCN(CCOc2c(OC)cccc2OC)CC1	492	-10.5% (inactive)	-105% (inactive)	116%	-1.56	1.65	0.711	-3.98% (inactive)	-0.469 (inactive)	-0.000262 (inactive)	0.00445 (inactive)	inactive	-3.94% (inactive)
N#CC12CCCCC1CC1CCCCC1(C#N)N2Cc1ccccn1 (stereo unspecified)	372	-4.4% (inactive)	-22.3% (inactive)	86.1%	0.309	0.731	-1.95	-3.98% (inactive)	-0.46 (inactive)	-0.000337 (inactive)	0.0048 (inactive)	inactive	-3.05% (inactive)
Cc1nnc(SCc2nc3ccccc3[nH]2)s1	417	-9.9% (inactive)	-178% (inactive)	172%	1.08	-0.712	-0.186	-5.89% (inactive)	-0.368 (inactive)	-5.3e-05 (inactive)	0.00478 (inactive)	inactive	9.63% (inactive)
C=CCn1cnc2c(c1=O)c1nc3ccccc3nc1n2-c1ccc(Cl)cc1	479	-0.2% (inactive)	-57.8% (inactive)	97.9%	0.198	-0.115	-0.677	3.5% (inactive)	-0.489 (inactive)	-1.8e-05 (inactive)	0.00468 (inactive)	inactive	22.7% (inactive)
Nc1nonc1-c1noc(N2CCOCC2)n1	306	-10.9% (inactive)	-42.1% (inactive)	106%	0.592	0.125	0.227	-12.3% (inactive)	-0.281 (inactive)	1e-05 (inactive)	0.00528 (inactive)	inactive	17.1% (inactive)
O=S1(=O)C[C@@H](N2CCOCC2)[C@H](N2CCOCC2)C1	513	3.1% (inactive)	-110% (inactive)	133%	-0.578	0.935	0.179	-3.5% (inactive)	-0.462 (inactive)	-7.3e-05 (inactive)	0.00558 (inactive)	inactive	3.28% (inactive)
CCOC(=O)c1oc2cc(O)cc(C)c2c(=O)c1-c1cscn1	583	-5.6% (inactive)	-117% (inactive)	133%	0.544	-0.073	-1.73	19.8% (inactive)	-0.569 (inactive)	-4.5e-05 (inactive)	0.0036 (inactive)	inactive	-5.6% (inactive)
COc1ccc(C(=O)/C=C/Nc2cccc(C)n2)cc1OC	553	-2.4% (inactive)	-95.1% (inactive)	164%	-1.16	0.461	0.22	-1.12% (inactive)	-0.33 (inactive)	-2.1e-05 (inactive)	0.00813 (inactive)	inactive	-7.36% (inactive)
CC1CN(C2CCN(S(=O)(=O)c3ccccc3)CC2)CC(C)O1 (stereo unspecified)	451	-10.8% (inactive)	-248% (inactive)	159%	1.27	-1.71	-0.713	4.37% (inactive)	-0.322 (inactive)	-2.3e-05 (inactive)	0.00481 (inactive)	inactive	6.96% (inactive)
Cc1nnc2n(-c3ccccc3)c(=O)c3c4c(sc3n12)COC(C(C)C)C4 (stereo unspecified)	542	-6.5% (inactive)	-106% (inactive)	177%	-0.97	1.36	-0.55	-0.608% (inactive)	-0.357 (inactive)	-2.6e-05 (inactive)	0.00506 (inactive)	inactive	-3.02% (inactive)
